ChEMBL document CHEMBL1129041, “Design of orally active dual inhibitors of neutral endopeptidase and angiotensin-converting enzyme with long duration of action” (J Med Chem, 1996)

Legend:
[1] = target: T1, Angiotensin-converting enzyme (Rattus norvegicus, UniProt P47820); assay: In vitro inhibition of rat angiotensin I converting enzyme
T1 sequence (P47820 whole entry): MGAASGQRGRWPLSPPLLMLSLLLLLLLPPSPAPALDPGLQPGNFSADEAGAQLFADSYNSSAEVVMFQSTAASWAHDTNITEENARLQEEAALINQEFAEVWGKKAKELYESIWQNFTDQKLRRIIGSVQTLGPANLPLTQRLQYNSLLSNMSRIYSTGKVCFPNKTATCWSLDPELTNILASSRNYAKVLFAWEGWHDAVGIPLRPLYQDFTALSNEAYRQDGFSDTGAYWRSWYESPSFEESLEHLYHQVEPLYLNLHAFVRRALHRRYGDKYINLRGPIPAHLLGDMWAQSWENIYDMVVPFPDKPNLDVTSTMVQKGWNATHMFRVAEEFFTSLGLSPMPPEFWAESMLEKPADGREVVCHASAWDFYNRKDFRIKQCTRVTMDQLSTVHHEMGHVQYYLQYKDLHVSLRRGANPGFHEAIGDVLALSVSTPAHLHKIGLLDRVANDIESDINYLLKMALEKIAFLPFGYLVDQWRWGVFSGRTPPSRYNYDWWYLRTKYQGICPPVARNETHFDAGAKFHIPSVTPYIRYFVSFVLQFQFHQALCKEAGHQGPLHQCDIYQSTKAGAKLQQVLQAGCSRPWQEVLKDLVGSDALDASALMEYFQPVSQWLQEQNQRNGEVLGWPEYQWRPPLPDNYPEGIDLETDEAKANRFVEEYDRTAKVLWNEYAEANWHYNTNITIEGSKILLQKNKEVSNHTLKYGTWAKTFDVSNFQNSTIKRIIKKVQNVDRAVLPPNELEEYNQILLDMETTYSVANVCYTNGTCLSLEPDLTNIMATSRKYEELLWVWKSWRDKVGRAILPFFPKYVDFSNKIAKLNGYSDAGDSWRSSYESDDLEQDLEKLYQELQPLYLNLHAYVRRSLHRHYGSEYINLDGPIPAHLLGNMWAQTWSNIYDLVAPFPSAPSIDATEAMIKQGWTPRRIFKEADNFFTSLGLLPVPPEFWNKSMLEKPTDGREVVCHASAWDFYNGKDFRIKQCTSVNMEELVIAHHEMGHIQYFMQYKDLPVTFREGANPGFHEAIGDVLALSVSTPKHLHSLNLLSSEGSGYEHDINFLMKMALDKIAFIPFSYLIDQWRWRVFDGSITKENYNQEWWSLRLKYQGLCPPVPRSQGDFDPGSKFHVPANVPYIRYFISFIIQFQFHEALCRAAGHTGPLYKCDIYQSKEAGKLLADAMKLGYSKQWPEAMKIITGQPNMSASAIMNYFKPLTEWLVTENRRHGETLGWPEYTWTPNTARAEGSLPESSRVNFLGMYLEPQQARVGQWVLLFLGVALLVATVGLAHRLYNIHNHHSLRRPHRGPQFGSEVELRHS
Method in brief: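 ACE purified from rat testis, 0.02 pmol/100 µL final, preincubated 15 min at 37 °C with varying inhibitor in 50 mM Tris-HCl pH 8.0. N-Cbz-Phe-His-Leu added to 0.05 mM final, 15 min; stopped with 2 M NaOH. His-Leu measured fluorimetrically (ex 365, em 495 nm) against a His-Leu calibration curve. IC50 is the mean ± SEM of three experiments in triplicate.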

[2] = target: T2, Angiotensin-converting enzyme (Mus musculus) (UniProt P09470); assay: (§1) In vivo percent inhibition activity against lung Angiotensin I converting enzyme 2 hr after oral administration of a dose of 2.6 x 10e-5 mol/kg; assay type: organism-based
T2 sequence (whole entry): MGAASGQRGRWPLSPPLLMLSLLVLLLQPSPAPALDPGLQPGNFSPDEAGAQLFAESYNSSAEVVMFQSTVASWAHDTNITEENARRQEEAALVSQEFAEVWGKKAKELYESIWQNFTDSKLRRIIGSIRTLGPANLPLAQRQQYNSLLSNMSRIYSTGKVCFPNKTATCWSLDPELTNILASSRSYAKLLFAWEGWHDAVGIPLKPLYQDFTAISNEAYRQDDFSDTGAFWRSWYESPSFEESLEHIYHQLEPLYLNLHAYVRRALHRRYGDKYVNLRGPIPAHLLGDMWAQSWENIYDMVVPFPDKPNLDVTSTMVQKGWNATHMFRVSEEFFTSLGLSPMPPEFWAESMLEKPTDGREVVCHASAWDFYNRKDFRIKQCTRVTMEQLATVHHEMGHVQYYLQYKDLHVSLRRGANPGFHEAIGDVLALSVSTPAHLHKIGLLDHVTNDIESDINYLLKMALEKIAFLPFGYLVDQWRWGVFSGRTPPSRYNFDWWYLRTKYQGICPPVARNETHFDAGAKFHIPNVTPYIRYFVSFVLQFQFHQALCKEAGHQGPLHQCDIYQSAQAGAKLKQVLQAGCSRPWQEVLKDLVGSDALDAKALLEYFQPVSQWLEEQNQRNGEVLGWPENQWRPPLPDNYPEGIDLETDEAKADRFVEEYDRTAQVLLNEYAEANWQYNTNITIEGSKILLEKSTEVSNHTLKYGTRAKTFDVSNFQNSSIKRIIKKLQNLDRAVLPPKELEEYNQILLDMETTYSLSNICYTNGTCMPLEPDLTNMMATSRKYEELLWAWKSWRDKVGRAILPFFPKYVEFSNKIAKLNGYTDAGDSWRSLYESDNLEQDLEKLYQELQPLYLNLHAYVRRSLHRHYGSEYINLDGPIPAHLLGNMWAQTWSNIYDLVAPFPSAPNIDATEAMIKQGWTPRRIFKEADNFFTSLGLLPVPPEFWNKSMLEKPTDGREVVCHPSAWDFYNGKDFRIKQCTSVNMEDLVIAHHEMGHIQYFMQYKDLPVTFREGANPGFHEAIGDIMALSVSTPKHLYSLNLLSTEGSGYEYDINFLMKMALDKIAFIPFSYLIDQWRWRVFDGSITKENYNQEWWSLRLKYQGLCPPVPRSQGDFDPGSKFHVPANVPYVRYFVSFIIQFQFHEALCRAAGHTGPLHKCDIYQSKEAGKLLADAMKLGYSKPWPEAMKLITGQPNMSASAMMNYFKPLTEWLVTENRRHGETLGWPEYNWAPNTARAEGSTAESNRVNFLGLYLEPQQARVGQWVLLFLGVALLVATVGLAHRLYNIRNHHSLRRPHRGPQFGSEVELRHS
Method in brief: (§2)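 Mice dosed orally in 10% ethanol/10% cremophor/80% water. At 2 h, [3H]trandaloprilate (0.5 µCi) given iv; 15 min later lungs homogenized at 4 °C in 50 mM Tris-HCl pH 8.0 with 1 mM NaCl, centrifuged, and radioactivity counted. Total binding from untreated mice; nonspecific binding from probe coinjected with 1000 equiv captopril.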

[3] = target: T2, Angiotensin-converting enzyme (Mus musculus); assay: as §1; assay type: functional, organism-based; method in brief: as §2

IC50 [1] [nM] | inhibition [2] [%] | inhibition [3] [%] | Compound
0.7 | 89 |  | O=C(NCC(=O)N1[C@@H](c2cccc(O)c2)CC[C@H]1C(=O)O)[C@@H](S)Cc1ccc(O)cc1
0.55 |  | 63 | O=C(NCC(=O)N1[C@@H](c2ccccc2)CC[C@H]1C(=O)O)[C@@H](S)Cc1ccccc1
5 | 60 |  | Cc1ccccc1C1CC[C@@H](C(=O)O)N1C(=O)CNC(=O)[C@@H](S)Cc1ccc(O)cc1 (single isomer, unassigned)
0.6 |  | 82 | O=C(NCC(=O)N1[C@@H](c2ccccc2O)CC[C@H]1C(=O)O)[C@@H](S)Cc1ccc(O)cc1
3.1 |  | 57 | Cc1ccccc1[C@H]1CC[C@@H](C(=O)O)N1C(=O)CNC(=O)[C@@H](S)Cc1ccccc1
2.5 |  | 33 | Cc1ccc([C@H]2CC[C@@H](C(=O)O)N2C(=O)CNC(=O)[C@@H](S)Cc2ccc(O)cc2)cc1
6.8 |  | 42 | Cc1ccc([C@H]2CC[C@@H](C(=O)O)N2C(=O)CNC(=O)[C@@H](S)Cc2ccccc2)cc1
